Assay outcomes (PubChem BioAssay)
rRNA inh HTS: inhibitors of bacterial rRNA selective over humanized ribosomes; E. coli WT GFP vs humanized-ribosome RFP mutants, fluorescence, 24 h; stronger effect = lower value; DMSO median 0, no signal -100; GFP signal change (wild-type ribosome), % (no concentration beside the values); hit rate 1.6% among 350,000; AID 720706;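 active = significant combined selectivity score with lowered wild-type GFP, culture density cut under 30%, mutant RFP and density less affected; inactive = any of these conditions unmet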
Cneo AK release: Cryptococcus neoformans lysis via adenylate kinase release; C. neoformans lysis, adenylate kinase release luminescence, 4 h; normalised: neutral wells 0, clomiphene wells 100; lysis activity, % at 15 µM; hit rate 0.2% among 360,000; AID 651654;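 active = mean lysis activity across replicates of at least 80%, whatever share of replicates individually reach that level; inactive = mean lysis activity below 80%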
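Material: C. neoformans cells; Schedule: 4 h static compound exposure, 37 °C, read 1 h post-reagent; Measured by: adenylate kinase release luminescence; Read-out: signal increase indicating cell lysis; Controls: Clomiphene as positive lysis control.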
PglD inh: blocks C. jejuni PglD acetyltransferase activity. purified PglD enzyme, DTNB colorimetric CoA detection. inhibition, % at 12.5 µM. hit rate 0.098% among 360,000. AID 602405; in the data active = inhibition above about 16%, passing the limit was not always enough
SUMO Mot1 rescue: SUMOylation pathway inhibition by Mot1-301 growth rescue; S. cerevisiae Mot1-301 growth rescue, ATP luminescence, 38.5C; percent above DMSO median, 100 means doubled; hit rate 1% among 320,000; growth rescue, % at 18.8 µM;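 active = every valid replicate shows activation above 250% relative to neutral control wells; inactive = the rest, any valid replicate at or below 250%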;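 note: OY570 slx delta 5 strain wells were the positive control but not used for scaling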
CR mimetic SO: lowers age-related superoxide in aged yeast cells | S. cerevisiae aged cells, superoxide DHE fluorescence; stronger effect = lower value | superoxide response (% of plate mean), % at 10 µM | hit rate 0.18% among 330,000 | AID 2690;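 active = superoxide response under a set limit, about three screen SD below normal, cut at about 65% in these data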;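 note: yeast aged for seven days with compound at 30 °C before DHE staining; 100% = average MFI of all compound-treated wells on the plate with controls excluded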
Mot1 SUMO dose: SUMO pathway inhibitors in yeast Mot1-301 growth. shares compounds with SUMO Mot1 rescue. S. cerevisiae Mot1-301 galactose growth, ATP luminescence, 24 h; -100 = growth of slx-deleted rescue strain. growth activity, percent, % at 42 µM. 2,300 tested, under 10 active. AID 493004;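 active = Signal drops as the depositor expects, and the fitted half-maximal dose is no more than ten times the top valid tested dose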;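 note: more negative values mean stronger growth rescue toward the control strain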
Active calls of the source: *; nt = no result shown; + = active, no number. Shown are actives, neighbours in structure and some others; about 2.2% of the full set was active somewhere.

SMILES | rRNA inh HTS | Cneo AK release | PglD inh | SUMO Mot1 rescue | CR mimetic SO | Mot1 SUMO dose
COc1ccc(C)cc1S(=O)(=O)NC1CCCCCC1 | -1 | -1 | 0 | -13 | 75 | nt
O=C(N/C(=C/c1ccc2c(c1)OCO2)C(=O)N1CCOCC1)c1cccs1 | nt | -2 | -6 | 765* | 98 | -1
Cc1ccc(NC(=S)NCc2ccccn2)cc1 | nt | 49 | 2 | -8 | 87 | nt
Cc1ccc(C(=O)N/C(=C/c2cccs2)C(=O)N2CCCCCC2)cc1 | nt | 0 | -6 | -10 | 111 | nt
CN1CCN(C(=O)c2cc3c(c(-c4cccc(-c5ccc(C(=O)N(C)C)cc5)c4)n2)[C@H](CCO)N([S@@](=O)C(C)(C)C)C3)CC1 | 4 | -6 | 2 | nt | nt | nt
C[C@@H]1CN([C@H](C)CO)C(=O)c2cc(N(C)C)ccc2O[C@H]1CN(C)Cc1ccc(Cl)c(Cl)c1 | -12 | -5 | 4 | nt | nt | nt
COc1ccccc1NC(=O)CCc1nc2ccccc2s1 | -17 | nt | nt | 227 | 86 | nt
C[C@H]1CN=C(Nc2ccccc2)N1CCC1CCCC1 | 13 | -3 | -2 | 921* | 103 | 0
COc1ccc(NC(=O)Nc2ccc3c(c2)[C@@H]2C[C@H](CC(=O)NCc4ccccn4)O[C@H](CO)[C@@H]2O3)cc1 | 0 | 19 | -1 | nt | nt | nt
Nc1ncnc(N)c1N=Nc1ccccc1 | 9 | -4 | 2 | -4 | 99 | nt
O=C(N[C@@H]1CC[C@@H](CC(=O)N2CCC(Cc3ccccc3)CC2)O[C@H]1CO)c1cnccn1 | 0 | 2 | 0 | nt | nt | nt
O=S(=O)(Cc1ccccc1)N1CCN(c2ncccn2)CC1 | 2 | -2 | -4 | 399* | 95 | 0
COc1cccc(-c2ccc([C@@H]3[C@H](CO)N(C(C)=O)C34CN(C(C)=O)C4)cc2)c1 | -1 | nt | nt | nt | nt | nt
CC(=O)N1CCCc2cc(S(=O)(=O)Nc3ccc(C)cc3C)ccc21 | -19 | 1 | 6 | 474* | 101 | 0
CCOC(=O)N(C)C[C@@H]1OCc2cn(nn2)CCCC(=O)N([C@@H](C)CO)C[C@@H]1C | 4 | 0 | 0 | nt | nt | nt
Cc1ccc(NC2c3ncccc3C(=O)N2C2CCCCC2)cc1C (stereo not given) | nt | 4 | -3 | 395* | 81 | -1
CN1C(=O)c2cc(NC(=O)Cc3cccs3)ccc2OC[C@H]2O[C@@H](CC(=O)NCc3ccc(-c4ccccc4)cc3)CC[C@H]21 | -1 | -5 | -5 | nt | nt | nt
CN1[C@@H]2c3ccc(C4=CCCC4)c(=O)n3C[C@H]1[C@H](CO)[C@H]2C(=O)N1CCOCC1 | 5 | 0 | 2 | nt | nt | nt
N#Cc1c(SCc2ccc(Cl)cc2)sc(C(=O)c2ccccc2)c1N | nt | 0 | -7 | 7 | 113 | nt
CC(=O)c1cccc(CN2CCCC(N3CCN(c4ccccc4F)CC3)C2)c1 (stereo not given) | 4 | 0 | -3 | 796* | 119 | 0
COc1ccccc1N1CCN(C(=O)c2ccc(-c3ccccc3)cc2)CC1 | -17 | -7 | 2 | + | 82 | 0
O=C(Nc1cccc(S(=O)(=O)N2CCCCC2)c1)c1ccc(OCC2CCCO2)cc1 (stereo not given) | 1 | 0 | 2 | 15 | 93 | nt
O/N=C\c1ccc(-c2ccccc2)o1 | -1 | nt | nt | 4 | 86 | nt
Cc1ccc(-c2nc(CS(=O)(=O)CC(=O)NC3CCCCC3C)c(C)o2)cc1 (stereo not given) | 9 | 1 | -5 | 699* | 111 | 1
Nc1nc(-c2ccccc2)c(-c2ccccc2)s1 | nt | -2 | 1 | nt | 113 | nt
SMILES | rRNA inh HTS | Cneo AK release | PglD inh | SUMO Mot1 rescue | CR mimetic SO | Mot1 SUMO dose
C[C@H](CO)N1C[C@H](C)[C@H](CN(C)CC2CC2)OCCCC[C@H](C)Oc2ccc(NC(=O)Cc3ccccc3)cc2C1=O | 1 | 3 | 0 | nt | nt | nt
CCn1c(C)c(C(C)=O)c(N2CCN(c3ccc(F)cc3)CC2)nc1=S | nt | 0 | 4 | 917* | 101 | 0
C/C(=N\NC(=O)c1ccc(O)cc1)c1ccc(N2CCOCC2)cc1 | 3 | nt | nt | 11 | 98 | nt
CC(C)c1ccc(-c2cc(C(=O)N3CCOCC3)c3cc(Br)ccc3n2)cc1 | 8 | -5 | 5 | 614* | 93 | 0
CCc1ccc(-n2c(Cc3ccccc3)n[nH]c2=S)cc1 | -17 | nt | nt | 889* | 124 | 2
Cc1cccc(C(=O)N2CCc3cc(-c4nc(NC(=O)CN5CCCC5)sc4C)ccc32)c1 | -4 | -2 | -2 | -17 | 95 | nt
CC(C)NC(=O)Nc1ccc2c(c1)C(=O)N([C@H](C)CO)C[C@@H](C)[C@H](CN(C)C(=O)c1ccncc1)OCCCC[C@H](C)O2 | -1 | 1 | 6 | nt | nt | nt
Cc1noc(C)c1NC(=O)Nc1ccc2c(c1)C(=O)N([C@@H](C)CO)C[C@@H](C)[C@@H](CN(C)CC1CC1)OCCCC[C@@H](C)O2 | 5 | 9 | 4 | nt | nt | nt
C[C@H](CO)N1C[C@H](C)[C@H](CN(C)S(=O)(=O)c2ccccc2)Oc2c(cccc2N(C)C)C1=O | 2 | 0 | 1 | nt | nt | nt
COc1ccc(NC(=O)CN(C)C(=O)/C=C/c2cn(-c3ccccc3)nc2-c2ccc(F)cc2)cc1 | 0 | nt | nt | 567* | 92 | 1
O=C(NCc1ccco1)c1ccc(Br)c(S(=O)(=O)N2CCCCC2)c1 | -10 | 1 | -3 | 584* | 112 | 2
CN(c1cccnc1)c1ncnc2[nH]ncc12 | 5 | 0 | 0 | + | 107 | 0
CCCNC(=O)Nc1ccc2c(c1)C(=O)N(C)[C@@H]1CC[C@@H](CC(=O)OC)O[C@@H]1CO2 | 1 | -5 | 0 | nt | nt | nt
CCS(=O)(=O)N1CCC(C(=O)N2CCc3ccccc3C2)CC1 | nt | 0 | -5 | 364* | 107 | 0
O=S(=O)(NCc1ccccc1)c1ccc(S(=O)(=O)N(Cc2ccccn2)Cc2ccco2)cc1 | nt | -1 | 1 | 841* | 104 | 0
COC(=O)C12CCC3(SCCS3)C(C(=O)OC)(CCC13SCCS3)C2 | -4 | -2 | -10 | 523* | 111 | 0
CCN(C(=O)Cn1c(=O)oc2ccccc21)c1cccc(C)c1 | 3 | -1 | 7 | 628* | 118 | 0
Cc1cccc(Cn2c(=O)n(Cc3ccco3)c(=O)c3ccccc32)c1 | nt | -2 | 3 | -4 | 89 | nt
C/C(=C\C(=O)c1ncc(C(F)(F)F)cc1Cl)N(C)C | nt | nt | nt | -15 | 93 | nt
O=C1CCN(Cc2ccccc2)CCN1CCOc1ccccc1 | 11 | -2 | -1 | 858* | 99 | 0
COc1ccc(NC(=O)c2ccc(-n3cncn3)c([N+](=O)[O-])c2)cc1OC | 4 | -1 | 1 | -8 | 102 | nt
Cc1ccc(C(C(=O)NCC2CCCO2)N(Cc2ccccc2F)C(=O)Cn2nnc(-c3cccs3)n2)cc1 (stereo not given) | nt | 3 | 1 | 371* | 101 | 0
